Data on four molecules can be found in ChEMBL document CHEMBL1149771, “Antimicrobial studies of 2,4-dichloro-5-fluorophenyl containing oxadiazoles” (2008).

Values after ≈ are worked out from the molar mass of the structure shown.

Common to all, as to assay type: functional
For experiment [1], the system named is Aspergillus fumigatus. Nature of the experiment: Antifungal activity against Aspergillus fumigatus at 35 degC after 48 hrs. A digest of the protocol:
(§1)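 Fungicidal endpoint (MFC). 0.1 ml from each broth-dilution tube was spread on agar plates and c.f.u. counted after 48 h at 35 °C. MFC was the lowest concentration killing 99.9% of the inoculum.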

In experiment [2] the test system is Trichophyton mentagrophytes. Nature of the experiment: Antifungal activity against Trichophyton mentagrophytes at 37 degC after 3 to 4 days by agar dilution method. As to conditions: in the assay text read “agar diffusion method” for “agar dilution method”. The method, boiled down: (§2)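 Agar well diffusion for fungi, compounds in DMSO. Sabouraud agar was adjusted to pH 5.7 and lawned with a saline spore suspension (a loopful in 3 ml). Plates were dried 1 h at 37 °C, then wells were punched. Incubation was 3–4 days at 37 °C, with controls in triplicate. Inhibition zones were measured against controls, with griseofulvin as standard.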
In general terms: Agar dilution tests growth on a series of plates holding different concentrations.

Experiment [3] has as its system Candida albicans. Nature of the experiment: Antifungal activity against Candida albicans at 35 degC after 48 hrs by broth dilution method. A digest of the protocol:
(§3)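 Fungal MIC by broth dilution. Two-fold serial dilutions of compound in nutrient broth were inoculated with about 1.6 × 10⁴–6 × 10⁴ c.f.u./ml. Incubation was 48 h at 35 °C. MIC was the lowest concentration arresting fungal growth.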
(Broth dilution looks for growth in wells or tubes with falling amounts of substance.)

Experiment [4] concerns Escherichia coli. Nature of the experiment: Antibacterial activity against Escherichia coli ATCC 25922 at 35 degC after 18 to 24 hrs. A digest of the protocol:
(§4)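 Bactericidal endpoint (MBC) taken from the broth-dilution MIC tubes. 0.1 ml from each tube was spread on agar plates and c.f.u. counted after 18–24 h. MBC was the lowest concentration completely killing the bacteria.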

The test system of experiment [5] is Candida albicans. Nature of the experiment: Antifungal activity against Candida albicans at 37 degC after 3 to 4 days by agar dilution method. As to conditions: for Activity: in the assay text read “agar diffusion method” for “agar dilution method”. The method, boiled down: as §2
The test system of experiment [6] is Aspergillus fumigatus. Nature of the experiment: Antifungal activity against Aspergillus fumigatus at 37 degC after 3 to 4 days by agar […] method. A digest of the protocol: as §2
For experiment [7], the system named is Klebsiella pneumoniae. Nature of the experiment: Antibacterial activity against Klebsiella pneumoniae ATCC 25922 at 35 degC after 18 to 24 hrs. To be noted: recultured, in the assay text read “Klebsiella pneumoniae (recultured)” for “Klebsiella pneumoniae ATCC 25922”. The method, boiled down: as §4
The test system of experiment [8] is Escherichia coli. Put plainly: Antibacterial activity against Escherichia coli ATCC 25922 at 37 degC after 24 hrs by disc diffusion method. The method, boiled down:
(§5)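 Disc diffusion on nutrient agar. Plates were spread with 1–2 × […] c.f.u./ml inoculum (0.5 McFarland). Sterile 6.25 mm filter-paper discs were soaked in a known concentration of compound and placed on the agar. Plates were inverted and incubated 24 h at 37 °C. Inhibition zones (mm) were read against solvent and growth controls, with ciprofloxacin as reference.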

For experiment [9], the system named is Klebsiella pneumoniae. Put plainly: Antibacterial activity against Klebsiella pneumoniae ATCC 25922 at 37 degC after 24 hrs by disc diffusion method. A digest of the protocol: as §5
In general terms: A growth-free zone around the sample is the usual read-out of agar diffusion tests.

The subject of experiment [10] is Staphylococcus aureus. Put plainly: Antibacterial activity against Staphylococcus aureus ATCC 25923 at 37 degC after 24 hrs by disc diffusion method. The method, boiled down:
as §5

The test system of experiment [11] is Trichophyton mentagrophytes. Put plainly: Antifungal activity against Trichophyton mentagrophytes at 35 degC after 48 hrs by broth dilution method. A digest of the protocol:
as §3

The test system of experiment [12] is Trichophyton mentagrophytes. Put plainly: Antifungal activity against Trichophyton mentagrophytes at 35 degC after 48 hrs. A digest of the protocol:
as §1

The test system of experiment [13] is Pseudomonas aeruginosa. Put plainly: Antibacterial activity against Pseudomonas aeruginosa ATCC 27853 at 37 degC after 24 hrs by broth dilution method. To be noted: ATCC 27853, 24 h. The method, boiled down:
(§6)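 Broth dilution MIC. Nutrient broth held two-fold serial dilutions of compound and was inoculated with about 5 × 10⁵ c.f.u. of actively dividing bacteria. Cultures ran 24 h at 37 °C, with growth checked visually and spectrophotometrically. MIC was the lowest concentration arresting growth. Ciprofloxacin was the standard.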

Experiment [14] has as its system Pseudomonas aeruginosa. Put plainly: Antibacterial activity against Pseudomonas aeruginosa ATCC 27853 at 37 degC after 24 hrs by disc diffusion method. The method, boiled down:
as §5

For experiment [15], the system named is Klebsiella pneumoniae. Nature of the experiment: Antibacterial activity against Klebsiella pneumoniae ATCC 25922 at 37 degC after 24 hrs by broth dilution method. As to conditions: recultured, in the assay text read “Klebsiella pneumoniae (recultured)” for “Klebsiella pneumoniae ATCC 25922”. The method, boiled down:
as §6

For experiment [16], the system named is Talaromyces marneffei. Put plainly: Antifungal activity against Penicillium marneffei at 37 degC after 3 to 4 days by agar […] method. The method, boiled down: as §2
The subject of experiment [17] is Talaromyces marneffei. Put plainly: Antifungal activity against Penicillium marneffei at 35 degC after 48 hrs. The method, boiled down: as §1
For experiment [18], the system named is Candida albicans. Put plainly: Antifungal activity against Candida albicans at 35 degC after 48 hrs. The method, boiled down: as §1
In experiment [19] the test system is Staphylococcus aureus. Put plainly: Antibacterial activity against Staphylococcus aureus ATCC 25923 at 37 degC after 24 hrs by broth dilution method. To be noted: ATCC 25923, 24 h. A digest of the protocol: as §6
The test system of experiment [20] is Staphylococcus aureus. Put plainly: Antibacterial activity against Staphylococcus aureus ATCC 25923 at 35 degC after 18 to 24 hrs. The method, boiled down: as §4
In experiment [21] the test system is Escherichia coli. Nature of the experiment: Antibacterial activity against Escherichia coli ATCC 25922 at 37 degC after 24 hrs by broth dilution method. To be noted: ATCC 25922, 24 h. A digest of the protocol: as §6
Experiment [22] concerns Pseudomonas aeruginosa. Nature of the experiment: Antibacterial activity against Pseudomonas aeruginosa ATCC 27853 at 35 degC after 18 to 24 hrs. A digest of the protocol: as §4
Experiment [23] concerns Talaromyces marneffei. Put plainly: Antifungal activity against Penicillium marneffei at 35 degC after 48 hrs by broth dilution method. A digest of the protocol:
as §3

Experiment [24] has as its system Aspergillus fumigatus. Nature of the experiment: Antifungal activity against Aspergillus fumigatus at 35 degC after 48 hrs by broth dilution method. The method, boiled down: as §3

The term MFC denotes the lowest tested concentration that kills the fungus rather than only halting it. Read a low MFC as greater fungicidal potency. Broadly, the MIC is the least concentration at which growth counts as inhibited. The low end stands for inhibition by little substance, the high end for a need for much substance. In general, MBC refers to the smallest concentration meeting the test's criterion for killing.

Regarding `Fc1cc(-c2nnc(COc3ccccc3Cl)o2)c(Cl)cc1Cl`, the MFC against Aspergillus fumigatus [1] was 12.5 µg/mL (≈ 33.5 µM); in experiment [12], 50 µg/mL (≈ 134 µM); against Talaromyces marneffei [17], more than 100 µg/mL; in the experiment with Candida albicans [18] it was 50 µg/mL (≈ 134 µM). Further, the “inhibition zone (IZ)” value in [2] was found to be 12 mm; in the experiment on Candida albicans [5] it was 10 mm; with Aspergillus fumigatus [6], 19 mm; with Escherichia coli [8], 18 mm; in the experiment on Klebsiella pneumoniae [9], 12 mm; in the experiment with Staphylococcus aureus [10], 15 mm. For the same molecule, the “inhibition zone (IZ)” value in the experiment on Pseudomonas aeruginosa [14] came to 15 mm. The minimal inhibitory concentration (MIC) against Candida albicans [3] was 25 µg/mL (≈ 66.9 µM); in [11], 12.5 µg/mL (≈ 33.5 µM); against Pseudomonas aeruginosa [13], 12.5 µg/mL (≈ 33.5 µM); in the experiment on Klebsiella pneumoniae [15], 25 µg/mL (≈ 66.9 µM); with Staphylococcus aureus [19], 12.5 µg/mL (≈ 33.5 µM); against Escherichia coli [21] it was 6.25 µg/mL (≈ 16.7 µM). Besides, the minimal inhibitory concentration (MIC) against Talaromyces marneffei [23] is more than 100 µg/mL; in the experiment with Aspergillus fumigatus [24], 6.25 µg/mL (≈ 16.7 µM). Also, the minimum bactericidal concentration (MBC) is 12.5 µg/mL (≈ 33.5 µM) against Escherichia coli [4], 50 µg/mL (≈ 134 µM) in the experiment with Klebsiella pneumoniae [7], 50 µg/mL (≈ 134 µM) with Staphylococcus aureus [20] and 25 µg/mL (≈ 66.9 µM) against Pseudomonas aeruginosa [22]. This molecule returned an Activity in the experiment with Talaromyces marneffei [16] of more than 100 µg/mL.

Consider `Cc1cc(Cl)ccc1OCc1nnc(-c2cc(-c3cc(F)c(Cl)cc3Cl)nc3ccccc23)o1`, for which the MFC is 50 µg/mL (≈ 97.1 µM) in the experiment with Aspergillus fumigatus [1], 12.5 µg/mL (≈ 24.3 µM) in [12], more than 100 µg/mL in the experiment on Talaromyces marneffei [17] and more than 100 µg/mL against Candida albicans [18]. Also, the “inhibition zone (IZ)” value in [2] is 19 mm; in the experiment on Aspergillus fumigatus [6], 12 mm; in the experiment with Staphylococcus aureus [10] it was 17 mm; with Pseudomonas aeruginosa [14] it was 12 mm. In addition, the minimal inhibitory concentration (MIC) in the experiment on Candida albicans [3] is more than 100 µg/mL; in experiment [11] it was 6.25 µg/mL (≈ 12.1 µM); against Pseudomonas aeruginosa [13], 12.5 µg/mL (≈ 24.3 µM); in the experiment on Klebsiella pneumoniae [15], more than 100 µg/mL; with Staphylococcus aureus [19], 6.25 µg/mL (≈ 12.1 µM); with Escherichia coli [21], more than 100 µg/mL. Besides, the minimal inhibitory concentration (MIC) in the experiment with Talaromyces marneffei [23] is more than 100 µg/mL; in the experiment with Aspergillus fumigatus [24] it was 12.5 µg/mL (≈ 24.3 µM). Moreover, the minimum bactericidal concentration (MBC) with Escherichia coli [4] is more than 100 µg/mL; in the experiment on Klebsiella pneumoniae [7], more than 100 µg/mL; in the experiment on Staphylococcus aureus [20] it was 25 µg/mL (≈ 48.6 µM); in the experiment on Pseudomonas aeruginosa [22] it was 50 µg/mL (≈ 97.1 µM). Besides, the Activity in the experiment on Candida albicans [5], in the experiment with Escherichia coli [8], in the experiment with Klebsiella pneumoniae [9] and in the experiment on Talaromyces marneffei [16] was more than 100 µg/mL in each case.

Take `Cc1cc(OCc2nnc(-c3cc(-c4cc(F)c(Cl)cc4Cl)nc4ccccc34)o2)ccc1Cl`: the MFC against Aspergillus fumigatus [1] is 25 µg/mL (≈ 48.6 µM); in experiment [12] it was more than 100 µg/mL; against Talaromyces marneffei [17], 50 µg/mL (≈ 97.1 µM); against Candida albicans [18], more than 100 µg/mL. In addition, the Activity (in experiment [2]; with Candida albicans [5]; in the experiment with Klebsiella pneumoniae [9]; with Staphylococcus aureus [10]) was more than 100 µg/mL throughout. For the same molecule, the minimum inhibitory concentration (MIC) is more than 100 µg/mL in the experiment on Candida albicans [3]; more than 100 µg/mL in experiment [11]; 6.25 µg/mL (≈ 12.1 µM) in the experiment with Pseudomonas aeruginosa [13]; more than 100 µg/mL in the experiment with Klebsiella pneumoniae [15]; more than 100 µg/mL with Staphylococcus aureus [19]; 12.5 µg/mL (≈ 24.3 µM) against Escherichia coli [21]. Also, the minimum inhibitory concentration (MIC) against Talaromyces marneffei [23] and in the experiment with Aspergillus fumigatus [24] was 12.5 µg/mL (≈ 24.3 µM) each time. Moreover, the MBC in the experiment with Escherichia coli [4] is 25 µg/mL (≈ 48.6 µM); in the experiment on Klebsiella pneumoniae [7] it was more than 100 µg/mL; in the experiment with Staphylococcus aureus [20] it was more than 100 µg/mL; in the experiment with Pseudomonas aeruginosa [22], 25 µg/mL (≈ 48.6 µM). Besides, the “inhibition zone (IZ)” value is 15 mm in the experiment with Aspergillus fumigatus [6], 17 mm in the experiment on Escherichia coli [8], 26 mm in the experiment with Pseudomonas aeruginosa [14] and 12 mm with Talaromyces marneffei [16].

Regarding `Fc1cc(-c2cc(-c3nnc(COc4ccc(Cl)cc4Cl)o3)c3ccccc3n2)c(Cl)cc1Cl`, the MFC with Aspergillus fumigatus [1] was 12.5 µg/mL (≈ 23.4 µM); in experiment [12] it was 25 µg/mL (≈ 46.7 µM); against Talaromyces marneffei [17] it was 6.25 µg/mL (≈ 11.7 µM); against Candida albicans [18] it was 6.25 µg/mL (≈ 11.7 µM). Moreover, the “inhibition zone (IZ)” value in experiment [2] turned out to be 21 mm; in the experiment on Candida albicans [5], 29 mm; with Aspergillus fumigatus [6], 27 mm; in the experiment with Escherichia coli [8] it was 26 mm; with Klebsiella pneumoniae [9], 17 mm; in the experiment with Staphylococcus aureus [10] it was 20 mm. In addition, the figures for the “inhibition zone (IZ)” value in the experiment on Pseudomonas aeruginosa [14] and with Talaromyces marneffei [16] were 30 mm and 19 mm, respectively. Also, the MIC with Candida albicans [3] came out at 6.25 µg/mL (≈ 11.7 µM); in experiment [11] it was 6.25 µg/mL (≈ 11.7 µM); in the experiment on Pseudomonas aeruginosa [13], 6.25 µg/mL (≈ 11.7 µM); in the experiment with Klebsiella pneumoniae [15] it was 12.5 µg/mL (≈ 23.4 µM); against Staphylococcus aureus [19] it was 6.25 µg/mL (≈ 11.7 µM); against Escherichia coli [21], 6.25 µg/mL (≈ 11.7 µM). The minimal inhibitory concentration (MIC) in the experiment with Talaromyces marneffei [23] and in the experiment with Aspergillus fumigatus [24] was 6.25 µg/mL (≈ 11.7 µM) in each case. Moreover, the MBC in the experiment with Escherichia coli [4] was 12.5 µg/mL (≈ 23.4 µM); in the experiment with Klebsiella pneumoniae [7], 12.5 µg/mL (≈ 23.4 µM); in the experiment on Staphylococcus aureus [20] it was 6.25 µg/mL (≈ 11.7 µM); in the experiment with Pseudomonas aeruginosa [22], 12.5 µg/mL (≈ 23.4 µM).
